From PubChem BioAssay
An excerpt weighted towards active compounds, which were near 0.58% of everything screened.
OXTR potentiate: potentiators of human oxytocin receptor | P30559 | CHO-OTR cells, Fluo-8 calcium fluorescence, potentiator mode; 0% = oxytocin EC15, 100% = EC100 | activation, % at 3 µM | hit rate 0.061% among 320,000 | AID 2445;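 active = activation above that plate's cutoff, the mean activation of tested compounds plus 3 SD, cut at about 6.6% in these data, passing the limit was not always enough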;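 note: 100% uses oxytocin at 75 nM as the full agonist control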
Target sequence (P30559 whole entry, looked up): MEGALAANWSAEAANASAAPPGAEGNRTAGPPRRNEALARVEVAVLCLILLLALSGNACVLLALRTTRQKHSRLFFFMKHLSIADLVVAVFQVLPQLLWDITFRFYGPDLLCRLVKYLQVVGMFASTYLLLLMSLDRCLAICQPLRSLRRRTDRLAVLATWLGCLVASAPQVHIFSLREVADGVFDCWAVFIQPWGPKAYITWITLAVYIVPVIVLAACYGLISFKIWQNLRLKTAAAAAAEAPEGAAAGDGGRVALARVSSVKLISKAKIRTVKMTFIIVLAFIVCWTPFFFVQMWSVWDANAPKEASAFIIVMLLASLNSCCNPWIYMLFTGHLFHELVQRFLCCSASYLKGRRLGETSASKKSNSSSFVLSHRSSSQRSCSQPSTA
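Assay system: CHO cell line stably expressing human OTR | Also added: Oxytocin at about EC15, sub-maximal agonist stimulus | Times: Compound 6 min at room temperature before oxytocin, 100 s read | Measured by: Fluo-8 intracellular calcium fluorescence, ex 470-495, em 515-575 nm | Controls: EC15 oxytocin alone as 0%, 75 nM oxytocin as 100%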
OXTR ag: human OXTR agonism; activation, % at 3 µM; CHO-OTR cells, Fluo-8 calcium fluorescence; normalized: DMSO 0%, oxytocin 100%; AID 2435; hit rate 0.32% among 320,000;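 active = activation above the mean of all tested compounds plus 3 SD, cutoff set per screening run, cut at about 20% in these data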;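 note: peak over basal fluorescence ratio from a 100 s FLIPR kinetic read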
zfTRPN1 agonist: agonists of zebrafish TRPN1 channel; HEK293 zebrafish TRPN1-YFP, Fluo-8 calcium fluorescence; 100% = response to 87 µM carbachol; activation, % at 3 µM; hit rate 0.18% among 220,000;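 active = activation above its plate's cutoff, the mean activation of test wells on that plate plus 3 SD, cut at about 19% in these data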;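 note: 0% = DMSO alone and 100% = 87 µM carbachol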
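Material: zebrafish TRPN1-YFP in HEK293 cells. Doses: one dose of 3 µM, 0.3% DMSO. Incubation: dye 1 h 37 °C plus 30 min RT. Measured by: intracellular calcium fluorescence with Fluo-8.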
TRPML3 ag: activates the human TRPML3 channel | Q8TDD5 | HEK293 TRPML3-YFP, Fluo-8 calcium fluorescence; 100% = the carbachol control signal | activation, % at 3 µM | hit rate 0.29% among 220,000 | AID 1448;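 active = activation above its plate's cutoff, the mean activation of the plate's test wells plus 3 SD, cut at about 12% in these data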;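 note: 0% = DMSO only wells and 100% = carbachol wells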
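system = HEK293 cells stably carrying human TRPML3-YFP | doses = one concentration, 3 µM nominal, 0.3% DMSO | timing = dye loading 1 h 37 °C then 30 min ambient, 125 s read | detection = Fluo-8 calcium dye fluorescence, ex 470-495, em 515-575 nm | benchmarks = high control carbachol 87 µM, low control DMSO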
V1R ag counter: V1a receptor agonism, counter-screen for OXTR agonists; CHO-V1R cells, Fluo-8 calcium fluorescence, agonist mode; 0% DMSO, 100% 3 nM vasopressin; activation, % at 3 µM; hit rate 0.25% among 320,000; AID 2797;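 active = activation above the mean activation of all tested compounds plus 3 SD, per screening run, cut at about 20% in these data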;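 note: signal is peak over basal fluorescence ratio across a 100 second FLIPR read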
* hit, by the source's call; / = no result shown.

SMILES | OXTR potentiate | OXTR ag | zfTRPN1 agonist | TRPML3 ag | V1R ag counter
COC(=O)C(/C=N/OCc1ccc([N+](=O)[O-])cc1)NC(=O)c1cccc(Cl)c1 (stereo unspecified) | -20 | 32* | 20* | 9 | 38*
CCCCNC(=O)O[C@@H]1C[C@H]2CCC(=O)N3CC[C@@H](C1)[C@@H]23 | -13 | 0 | / | / | 0
Cc1ccc2c(=O)n3c(nc2c1)C(CC(C)C)NC(=O)c1ccc(Cl)cc1-3 (stereo unspecified) | -4 | -2 | / | / | -1
COc1ccc(Nc2nc(N)nc(CSc3nncn3C)n2)cc1 | -2 | 0 | -1 | 1 | 0
COc1ccccc1CC(=O)Nc1ccc([N+](=O)[O-])cc1O | -16 | 15 | 21* | 6 | 10
Cc1c(O)cc2c(c1O)C(=O)CC(c1ccccc1)O2 (stereo unspecified) | -10 | 59* | / | / | 48*
COc1ccc(NC(=O)CSc2nnc(Cn3cnc4ccccc43)o2)cc1 | -6 | 0 | 0 | 1 | 0
CCOC(=O)/C=C1\SC(C)C(=O)N1CC(=O)N(CCC#N)c1ccccc1 (stereo unspecified) | 3 | 1 | / | / | 1
CC(OC(=O)CCCN=C1NS(=O)(=O)c2ccccc21)C(=O)c1ccccc1 (stereo unspecified) | -20 | 36* | / | / | 34*
CCN(CC)c1ccc2cc(-c3nc(-c4ccc(OC)cc4)cs3)c(=O)oc2c1 | -21 | 454* | 64* | 67* | 297*
CCOC(=O)Cc1csc(NC(=O)COc2ccc(N(C)S(=O)(=O)c3ccc(C)cc3)cc2)n1 | -25 | 5 | 3 | 5 | 5
COc1ccc(N=CC2=C(Nc3ccc(OC)cc3)c3c(C)nn(-c4ccccn4)c3CC2)cc1 | -7 | 10 | 6 | 6 | 21*
CCN(CC)c1ccc(/C=C2/C(=O)c3ccc(C(=O)O)cc3C2=O)cc1 | -12 | 135* | 35* | 19* | 70*
c1cc2c3c(cccc3c1)NC1(CCCCCC1)N2 | -8 | 0 | -2 | 1 | 1
Cc1ccc(SCC(=O)OC(C)C(=O)NC2CCCCC2C)c(C)c1 (stereo unspecified) | -9 | -2 | / | / | -1
O=C(O)c1ccccc1C(=O)NC1Cc2ccccc2C1 | 1 | 1 | 1 | 0 | 1
COc1cc(NC(=O)NCCN2CCN(c3ccc(Cl)cc3)CC2)ccc1C | -20 | 22* | 0 | 1 | 35*
CC1CN(S(=O)(=O)c2ccc(CN3C(=O)c4cccnc4C3=O)s2)c2ccccc2O1 (stereo unspecified) | -12 | 0 | / | / | 3
Cc1cc(Cl)nc(Cl)c1C(=O)NCc1ccc(Cl)cc1 | -11 | -1 | / | / | -1
O=C(Cc1ccc(Cl)cc1)Nc1cc(S(=O)(=O)N2CCOCC2)ccc1N1CCCC1 | -15 | -2 | -2 | 0 | 0
CCOC(=O)CC1C(=O)NCCN1c1nc2c(C)cccn2c(=O)c1/C=C1\SC(=S)N(CC(C)C)C1=O (stereo unspecified) | / | / | 36* | 12* | /
CC(NC(=O)c1ccc(Cl)cc1Cl)C(c1ccccc1)N1CCOCC1 (stereo unspecified) | -8 | -2 | -3 | -1 | -1
NS(=O)(=O)c1ccc(NCCCn2ccnc2)c([N+](=O)[O-])c1 | -5 | 0 | / | / | 0
CCCN1C(=O)/C(=C/c2c(N3CCNC(=O)C3CC(=O)OC)nc3c(C)cccn3c2=O)SC1=S (stereo unspecified) | / | / | 31* | 10 | /
C#CCOCCOCCOCCNc1nc(N2CCN(C(=O)CCCCCCCCCCNC(=O)[C@H](CCCCN)n3cc(C)nn3)CC2)nc(N2CCN(C(=O)CCCCCCCCCCNC(=O)[C@@H]([C@H](C)CC)n3cc(CCCCCN)nn3)CC2)n1 | -13 | 3 | / | / | 38*
SMILES | OXTR potentiate | OXTR ag | zfTRPN1 agonist | TRPML3 ag | V1R ag counter
COc1cc(/C=C/C(=O)OC(C)C(=O)Nc2c(C)n(C)n(-c3ccccc3)c2=O)ccc1O (stereo unspecified) | -8 | 0 | / | / | 0
Cc1ccc(N=Nc2[nH]c3ccccc3c2O)cc1 | -9 | 32* | 0 | 1 | 22*
CCOC(=O)c1[nH]c(C)c(C(=O)N2CCN(c3ccc(OC)cc3)CC2)c1C | -17 | 1 | 0 | 1 | 3
CC(=O)N1C(=O)C(=C2C=C(C)OC(C)=C2)c2ccccc21 | 2 | -2 | 26* | 0 | -2
O=C(NC1CC1)c1ccc2c(c1)S(=O)(=O)c1cc(Cl)ccc1C2=O | 6 | 1 | / | / | 1
CC1CCN(c2ccc3c(c2)S(=O)(=O)c2cccc(C(=O)NCc4cccc(F)c4)c2C3=O)CC1 | -10 | 50* | / | / | 38*
CCOc1cc(NC(=S)Nc2ccccc2)c(OCC)cc1NC(=O)c1ccccc1 | -8 | -2 | 0 | 77* | -1
O=C1/C(=C\c2c(NCCOCCO)nc3ccccn3c2=O)SC(=S)N1Cc1ccco1 | -27 | 40* | / | / | 56*
Cc1cc(C(=O)NCC(=O)OC(C)C(=O)N2CCOCC2)ccc1[N+](=O)[O-] (stereo unspecified) | -1 | 1 | / | / | 2
Cc1ccc(/C=C2\CCC3=C2OC(N)=C(C#N)C3c2ccc(C)cc2)cc1 (stereo unspecified) | -24 | 23* | 14 | 7 | 43*
CCN(CC)c1ccc2cc(-c3nc4ccccc4[nH]3)c(=O)oc2c1 | -14 | 323* | 128* | 55* | 288*
Cc1nnc(SCC(=O)c2cc(C)n(-c3ccc4c(c3)OCO4)c2C)s1 | -12 | 10 | 27* | 17* | 6
Cc1ccsc1/C=C/C1=Cc2c(sc(NC(=O)CSc3n[nH]c(N)n3)c2C#N)C(C)(C)C1 | -8 | 46* | 0 | 1 | 5
CC(=O)Nc1ccc(Sc2ncccc2C(=O)Nc2ccc(OC(F)(F)F)cc2)cn1 | -8 | 71* | 48* | 31* | 67*
CCCCCC(=O)NNC(=O)c1c(O)c2ccccc2n(CC)c1=O | -6 | -1 | 2 | 1 | 0
CN1CCC(N(C)C(=O)c2cccc(S(=O)(=O)N3CCc4ccccc43)c2)CC1 | -2 | 0 | / | / | 1
CC(C)C[C@H]1CN=C(Nc2ccccc2)N1CCc1cccc(F)c1 | -10 | 51* | / | / | 73*
O=C(Oc1ccc(-c2nnco2)cc1)c1ccc(Br)o1 | 1 | 1 | / | / | 1
CC1CCCCC12NC(=O)N(CC(=O)NNC(=O)c1ccc(Br)cc1)C2=O (stereo unspecified) | 4 | 1 | / | / | 1
O=c1ccc2[n+]([O-])c3ccc(O)cc3oc-2c1 | / | / | 48* | 27* | /
O=S(=O)([O-])CCC[n+]1c(/C=C\Nc2ccccc2)oc2ccc(-c3ccccc3)cc21 | / | / | 119* | 25* | /
COc1ccccc1NS(=O)(=O)c1ccc(C)c(C(=O)N2CCN(c3ccc(O)cc3)CC2)c1 | -5 | 2 | / | / | 2
CCOc1ccccc1N(CC(=O)N1CCOCC1)S(=O)(=O)c1ccc(SC)cc1 | / | / | 57* | 199* | /
CCCCCCn1c(=O)[nH]c2nc3cc(N)ccc3nc2c1=O | -12 | 96* | 37* | 46* | 74*
Cc1ccc(S(=O)(=O)N/N=C/c2ccc(OC3CSC3)cc2)cc1 | -29 | 24* | 20* | 13* | 40*
Cc1nnsc1C(=O)N/N=C/c1ccccc1 | -4 | 0 | 1 | 0 | 2
COc1cccc(NC(=O)Cn2nnc(C(=O)Nc3ccccc3)c2N)c1 | -16 | 0 | -1 | 0 | -1
CCCCNc1cc(C)nc(NCc2ccccc2)n1 | -34 | 30* | 6 | 3 | 27*
CC(=O)Nc1ccc(Sc2ncccc2C(=O)Nc2cc(Cl)cc(Cl)c2)cn1 | -6 | 4 | 2 | 1 | 3
